According to ChEMBL document CHEMBL4028805, “Phenylthiazole Antibacterial Agents Targeting Cell Wall Synthesis Exhibit Potent Activity in Vitro and in Vivo against Vancomycin-Resistant Enterococci” (J Med Chem, 2017):
In brackets after ≈: the same amount, converted by molar mass. Activity calls are given as the source filed them.

What was measured:
Enterobacter cloacae [1] = experiment: Antibacterial activity against Enterobacter cloacae BAA-1154 after 18 to 22 hrs in absence of colistin by broth microdilution method; format: functional
HRT-18 cell line [2] = experiment: Cytotoxicity against human HRT18 cells assessed as reduction in cell viability up to 40 ug/ml after 2 hrs by MTS assay; format: cell-based; conditions: hrt-18, 2 h
In short: (§1)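 HRT-18 cells maintained in RPMI-1640 with 10% fetal horse serum at 37 °C, 5% CO2. Exposed to 5, 10, 20 or 40 μg/mL for 2 or 24 h, then MTS added and absorbance read at 490 nm. Viability expressed relative to untreated cells, n ≥ 3, one-way ANOVA with Dunnett's test.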

Klebsiella pneumoniae [3] = experiment: Antibacterial activity against Klebsiella pneumoniae BAA-1706 after 18 to 22 hrs in absence of colistin by broth microdilution method; format: functional
Enterobacter cloacae [4] = experiment: Antibacterial activity against Enterobacter cloacae BAA-1154 after 18 to 22 hrs in presence of 1/4 times MIC colistin by broth microdilution method; format: functional
In short: (§2)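 Broth microdilution per CLSI guidelines. Gram-negatives grown in TSB. Each strain tested alone and again with colistin at ¼ × MIC to permeabilize the outer membrane. Plates incubated at 37 °C for 18–22 h. MIC read as the lowest concentration showing no visible growth.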

Enterococcus faecium [5] = experiment: Bactericidal activity against Enterococcus faecium after 18 to 22 hrs by broth microdilution method; format: functional
In short: (§3)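 MBC determined after the broth microdilution MIC. 5 μL aliquots plated onto TSA (E. faecalis) or BHI agar (E. faecium) and incubated at 37 °C for 18–22 h. MBC is the concentration giving >99% reduction in cell count, reported as MBC50.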

Enterococcus faecalis [6] = experiment: Antibacterial activity against Enterococcus faecalis clinical isolates after 18 to 22 hrs by broth microdilution method; format: functional
In short: (§4)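 CLSI broth microdilution against panels of enterococcal isolates. E. faecalis grown in TSB, E. faecium in BHI, 37 °C for 18–22 h. MIC is the lowest concentration without visible growth. MIC50 is the value inhibiting 50% of isolates in each group.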

Enterococcus faecalis [7] = experiment: Bactericidal activity against vancomycin-resistant Enterococcus faecalis HM-201 at 4 times MIC after 2 hrs by time-kill assay; format: functional
In short: (§5)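 Late-log cells diluted to ~5 × 10^6 CFU/mL and exposed in triplicate to 4 × MIC, in TSB (E. faecalis HM-201) or BHI (E. faecium ATCC 700221) at 37 °C. Sampled at 0, 2, 4, 6, 8, 10, 12 and 24 h, diluted serially in PBS and plated on TSA or BHI agar. CFU/mL counted after 18–22 h. DMSO served as negative control.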

Enterococcus faecalis [8] = experiment: Antibacterial activity against vancomycin-resistant Enterococcus faecalis clinical isolates after 18 to 22 hrs by broth microdilution method; format: functional; in short: as §4
Enterococcus faecalis [9] = experiment: Synergistic antimicrobial activity against Enterococcus faecalis ATCC 49533 after 20 hrs in presence of ciprofloxacin by checkerboard assay; format: functional
In short: (§6)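 Checkerboard in TSB with a starting inoculum of 1×10^5 CFU/mL. Compound and antibiotic diluted from 2× or 4× MIC along perpendicular axes. Incubated 20 h at 37 °C. ΣFIC calculated: ≤0.5 synergy, >0.5 to <2 additive, 2–4 indifference, >4 antagonism.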

Klebsiella pneumoniae [10] = experiment: Antibacterial activity against Klebsiella pneumoniae BAA-1706 after 18 to 22 hrs in presence of 1/4 times MIC colistin by broth microdilution method; format: functional; in short: as §2
Escherichia coli [11] = experiment: Antibacterial activity against Escherichia coli O157:H7 ATCC 35150 after 18 to 22 hrs in absence of colistin by broth microdilution method; format: functional
Enterococcus faecium [12] = experiment: Antibacterial activity against Enterococcus faecium clinical isolates after 18 to 22 hrs by broth microdilution method; format: functional
In short: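 Enterococcus faecium grown in BHI. MIC by CLSI broth microdilution, 37 °C for 18–22 h. Lowest concentration with no visible growth taken as MIC, reported as MIC50 across the isolates.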

Enterococcus faecium [13] = experiment: Antibacterial activity against vancomycin-resistant Enterococcus faecium ATCC HM-968 after 14 serial passages measured after 18 hrs by broth microdillution method; format: functional
In short: (§7)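 Multi-step selection over 14 passages in two weeks. McFarland 0.5 inoculum diluted 1:300 in TSB (E. faecalis) or BHI (E. faecium) to 1 × 10^5 CFU/mL. Each passage reinoculated at ~5 × 10^5 CFU/mL from the sub-inhibitory well of the previous plate. Compounds serially diluted in triplicate, incubated ≥18 h at 37 °C, MIC read visually. Resistance defined as >4-fold MIC rise.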

HRT-18 cell line [14] = experiment: Cytotoxicity against human HRT18 cells assessed as reduction in cell viability at 20 ug/ml after 24 hrs by MTS assay; format: cell-based; conditions: hrt-18, 24 h; in short: as §1
Enterococcus faecium [15] = experiment: Bactericidal activity against vancomycin-resistant Enterococcus faecium ATCC 700221 at 4 times MIC after 4 hrs by time-kill assay; format: functional; in short: as §5
Escherichia coli [16] = experiment: Antibacterial activity against Escherichia coli 1411 harboring delta-acrAB after 18 to 22 hrs in absence of colistin by broth microdilution method; format: functional
Enterococcus faecalis [17] = experiment: Antibacterial activity against vancomycin-resistant Enterococcus faecalis ATCC 51299 assessed as ratio of MIC after and before 6 serial passages measured after 18 hrs by broth microdillution method; format: functional; in short: as §7
Staphylococcus aureus = experiment: Antibacterial against Methicillin-Resistant Staphylococcus aureus after 18 to 20 hrs by broth microdilution method; format: functional
Enterococcus faecalis [18] = experiment: Synergistic antimicrobial activity against Enterococcus faecalis ATCC 49532 after 20 hrs in presence of ciprofloxacin by checkerboard assay; format: functional; in short: as §6
Enterococcus faecalis [19] = experiment: Bactericidal activity against Enterococcus faecalis clinical isolates after 18 to 22 hrs by broth microdilution method; format: functional; in short: as §3
Pseudomonas aeruginosa [20] = experiment: Antibacterial activity against Pseudomonas aeruginosa ATCC 15442 after 18 to 22 hrs in presence of 1/4 times MIC colistin by broth microdilution method; format: functional; in short: as §2
Enterococcus faecium [21] = experiment: Bactericidal activity against Vancomycin-resistant Enterococcus faecium clinical isolates after 18 to 22 hrs by broth microdilution method; format: functional
In short: (§8)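 MBC follows the broth microdilution MIC. 5 μL aliquots spotted onto TSA (E. faecalis) or BHI agar (E. faecium), incubated 37 °C for 18–22 h. MBC is the concentration giving >99% reduction in bacterial count. MBC50 is the value for 50% of isolates.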

Escherichia coli [22] = experiment: Antibacterial activity against Escherichia coli O157:H7 ATCC 35150 after 18 to 22 hrs in presence of 1/4 times MIC colistin by broth microdilution method; format: functional
Acinetobacter baumannii [23] = experiment: Antibacterial activity against Acinetobacter baumanii ATCC 19606 after 18 to 22 hrs in absence of colistin by broth microdilution method; format: functional; conditions: ATCC 19606 = CIP 70.34 = JCM 6841; in short: as §2
Acinetobacter baumannii [24] = experiment: Antibacterial activity against Acinetobacter baumanii ATCC 19606 after 18 to 22 hrs in presence of 1/4 times MIC colistin by broth microdilution method; format: functional; conditions: ATCC 19606 = CIP 70.34 = JCM 6841; in short: as §2
Enterococcus faecalis [25] = experiment: Antibacterial activity against Enterococcus faecalis ATCC 31975 at 4 to 8 times MIC after 48 hrs by broth microdillution method; format: functional
In short: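 Single-step resistance selection. Cultures of 5 × 10^8 to 5 × 10^10 CFU/mL spread on TSA containing compound at 2×, 4× or 8× MIC and incubated aerobically at 37 °C for 48 h. Colony MICs rechecked by broth microdilution. Frequency calculated as resistant colonies per inoculum.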

HRT-18 cell line [26] = experiment: Cytotoxicity against human HRT18 cells assessed as reduction in cell viability at 40 ug/ml after 24 hrs by MTS assay; format: cell-based; conditions: hrt-18, 24 h; in short: as §1
Pseudomonas aeruginosa [27] = experiment: Antibacterial activity against Pseudomonas aeruginosa ATCC 15442 after 18 to 22 hrs in absence of colistin by broth microdilution method; format: functional
Enterococcus faecium [28] = experiment: Antibacterial activity against vancomycin-resistant Enterococcus faecium ATCC 700221 after 18 to 22 hrs in absence of colistin by broth microdilution method; format: functional
Enterococcus faecalis [29] = experiment: Antibacterial activity against vancomycin-resistant Enterococcus faecalis HM-201 infected in Caenorhabditis elegans AU37 assessed as reduction in bacterial burden at 20 ug/ml after 18 hrs by CFU-based […] analysis relative to control; format: functional; parameters: scale not given: the % may be the effect or the level left
In short: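 C. elegans AU37 adults infected on an E. faecalis HM-201 lawn for 2 h, washed in M9, 20–25 worms per well. Treated in triplicate with 20 μg/mL, with water as negative control. Worms washed, lysed with silicon carbide by vortexing, diluted serially and plated on TSA with 50 μg/mL gentamicin. CFU counted after 18 h at 37 °C and expressed as % reduction versus untreated worms.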

Enterococcus faecalis [30] = experiment: Bactericidal activity against vancomycin-resistant Enterococcus faecalis clinical isolates after 18 to 22 hrs by broth microdilution method; format: functional; in short: as §8
[31] = Toxicity in Caenorhabditis elegans AU37 assessed as worm survival at 20 ug/ml after 24 hrs by microscopic analysis; conditions: AU37, caenorhabditis elegans
In short: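 Adult C. elegans AU37, 15–20 per well, exposed in triplicate to 10 or 20 μg/mL, with sterile water as negative control. Viability checked by microscopy. Result reported as percent viable worms after 24 h exposure.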

SMILES: CCCCC#Cc1ccc(-c2nc(C)c(/C(C)=N/NC(=N)N)s2)cc1
- MIC (Enterobacter cloacae [1]): > 128 µg/mL
- Activity (HRT-18 cell line [2]): Non-Toxic
- MIC (Klebsiella pneumoniae [3]): > 128 µg/mL
- MIC (Enterobacter cloacae [4]): 1 µg/mL
- MBC50 (Enterococcus faecium [5]): 4 µg/mL (≈ 11.3 µM)
- MIC50 (Enterococcus faecalis [6]): 8 µg/mL (≈ 22.6 µM)
- Activity (Enterococcus faecalis [7]): Active
- MIC50 (Enterococcus faecalis [8]): 4 µg/mL (≈ 11.3 µM)
- fractional inhibitory concentration index (FICI) (Enterococcus faecalis [9]): 0.63 - 1
- MIC (Klebsiella pneumoniae [10]): 1 µg/mL
- MIC (Escherichia coli [11]): > 128 µg/mL
- MIC50 (Enterococcus faecium [12]): 4 µg/mL (≈ 11.3 µM)
- Activity (Enterococcus faecium [13]): Active
- Activity (HRT-18 cell line [14]): Non-Toxic
- Activity (Enterococcus faecium [15]): Active
- MIC (Escherichia coli [16]): 8 µg/mL (≈ 22.6 µM)
- Ratio (Enterococcus faecalis [17]): 1
- MIC (Staphylococcus aureus): 1.3 to 5.6 µg/mL (≈ 3.68 to 15.8 µM)
- fractional inhibitory concentration index (FICI) (Enterococcus faecalis [18]): 0.63 - 1
- MBC50 (Enterococcus faecalis [19]): 8 µg/mL (≈ 22.6 µM)
- MIC (Pseudomonas aeruginosa [20]): 1 µg/mL
- MBC50 (Enterococcus faecium [21]): 4 µg/mL (≈ 11.3 µM)
- MIC (Escherichia coli [22]): 1 µg/mL
- MIC (Acinetobacter baumannii [23]): 8 µg/mL (≈ 22.6 µM)
- MIC (Acinetobacter baumannii [24]): 1 µg/mL
- Activity (Enterococcus faecalis [25]): Active
- Activity (HRT-18 cell line [26]): Toxic
- MIC (Pseudomonas aeruginosa [27]): > 128 µg/mL
- MIC (Enterococcus faecium [28]): 0.5 µg/mL (≈ 1.41 µM)
- Activity (Enterococcus faecalis [29]): 94%
- MBC50 (Enterococcus faecalis [30]): 4 µg/mL (≈ 11.3 µM)
- survival at 24 h, 20 ug/ml [31]: 90%
